# Laboratory results published in ChEMBL document CHEMBL4138126, “Synthesis, antiproliferative, anti-tubulin activity, and docking study of new 1,2,4-triazoles as potential combretastatin analogues” (Eur J Med Chem, 2017).
# How the values were obtained:
# Format in all cases: functional
# [1] = tested on: NCI/ADR-RES; assay: Growth inhibition of human NCI-ADR-RES cells assessed as cell growth at 10 uM after 48 hrs by sulforhodamine B assay; conditions: read-out: Activity
# Procedure, shortened: (§1)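 NCI 60-cell-line panel screen (nine cancer types). Compounds added at single concentration 10^-5 M, cultures incubated 48 h; growth inhibition percentages reported.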
# [2] = tested on: HOP-92; assay: Growth inhibition of human HOP92 cells assessed as cell growth at 10 uM after 48 hrs by sulforhodamine B assay; conditions: HOP-92, 48 h, read-out: Activity; procedure, shortened: as §1
# [3] = tested on: 786-0; assay: Growth inhibition of human 786-0 cells assessed as cell growth at 10 uM after 48 hrs by sulforhodamine B assay; conditions: 786-0, 48 h, read-out: Activity; procedure, shortened: as §1
# [4] = tested on: MDA-MB-231; assay: Growth inhibition of human MDA-MB-231 cells assessed as cell growth at 10 uM after 48 hrs by sulforhodamine B assay; conditions: MDA-MB-231, 48 h, read-out: Activity; procedure, shortened: as §1
# [5] = tested on: MCF7; assay: Growth inhibition of human MCF7 cells assessed as cell growth at 10 uM after 48 hrs by sulforhodamine B assay; conditions: MCF7, 48 h, read-out: Activity; procedure, shortened: as §1
# [6] = tested on: SW-620; assay: Growth inhibition of human SW620 cells assessed as cell growth at 10 uM after 48 hrs by sulforhodamine B assay; conditions: SW-620, 48 h, read-out: Activity
# Procedure, shortened: (§2)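 NCI 60-cell-line panel from nine tumour types (leukaemia, lung, colon, CNS, melanoma, ovarian, renal, prostate, breast). Each compound was added at one single concentration, and cultures were incubated for 48 h. Results are reported as percent growth inhibition.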
# [7] = tested on: RXF 393; assay: Growth inhibition of human RXF393 cells assessed as cell growth at 10 uM after 48 hrs by sulforhodamine B assay; conditions: RXF 393, 48 h, read-out: Activity; procedure, shortened: as §1
# [8] = tested on: OVCAR-5; assay: Growth inhibition of human OVCAR5 cells assessed as cell growth at 10 uM after 48 hrs by sulforhodamine B assay; conditions: OVCAR-5, 48 h, read-out: Activity; procedure, shortened: as §1
# [9] = tested on: A549; assay: Growth inhibition of human A549/ATCC cells assessed as cell growth at 10 uM after 48 hrs by sulforhodamine B assay; conditions: A549, 48 h, read-out: Activity; procedure, shortened: as §1
# [10] = tested on: SNB-19; assay: Growth inhibition of human SNB19 cells assessed as cell growth at 10 uM after 48 hrs by sulforhodamine B assay; conditions: SNB-19, 48 h, read-out: Activity; procedure, shortened: as §2
# [11] = tested on: HT-29; assay: Growth inhibition of human HT-29 cells assessed as cell growth at 10 uM after 48 hrs by sulforhodamine B assay; conditions: HT-29, 48 h, read-out: Activity; procedure, shortened: as §1
# [12] = tested on: NCI-H23; assay: Growth inhibition of human NCI-H23 cells assessed as cell growth at 10 uM after 48 hrs by sulforhodamine B assay; conditions: NCI-H23, 48 h, read-out: Activity; procedure, shortened: as §1
# [13] = tested on: ACHN; assay: Growth inhibition of human ACHN cells assessed as cell growth at 10 uM after 48 hrs by sulforhodamine B assay; conditions: read-out: Activity; procedure, shortened: as §1
# [14] = tested on: NCI-H460; assay: Growth inhibition of human NCI-H460 cells assessed as cell growth at 10 uM after 48 hrs by sulforhodamine B assay; conditions: NCI-H460, 48 h, read-out: Activity; procedure, shortened: as §1
# [15] = tested on: MOLT-4; assay: Growth inhibition of human MOLT4 cells assessed as cell growth at 10 uM after 48 hrs by sulforhodamine B assay; conditions: MOLT-4, 48 h, read-out: Activity; procedure, shortened: as §1
# [16] = tested on: CCRF-CEM; assay: Growth inhibition of human CCRF-CEM cells assessed as cell growth at 10 uM after 48 hrs by sulforhodamine B assay; conditions: read-out: Activity; procedure, shortened: as §1
# [17] = tested on: OVCAR-4; assay: Growth inhibition of human OVCAR4 cells assessed as cell growth at 10 uM after 48 hrs by sulforhodamine B assay; conditions: OVCAR-4, 48 h, read-out: Activity; procedure, shortened: as §1
# [18] = tested on: DU-145; assay: Growth inhibition of human DU145 cells assessed as cell growth at 10 uM after 48 hrs by sulforhodamine B assay; conditions: DU-145, 48 h, read-out: Activity; procedure, shortened: as §1
# [19] = tested on: NCI-H322M; assay: Growth inhibition of human NCI-H322M cells assessed as cell growth at 10 uM after 48 hrs by sulforhodamine B assay; conditions: read-out: Activity; procedure, shortened: as §1
# [20] = tested on: MDA-MB-435; assay: Growth inhibition of human MDA-MB-435 cells assessed as cell growth at 10 uM after 48 hrs by sulforhodamine B assay; conditions: MDA-MB-435, 48 h, read-out: Activity; procedure, shortened: as §1
# [21] = tested on: COLO 205; assay: Growth inhibition of human COLO205 cells assessed as cell growth at 10 uM after 48 hrs by sulforhodamine B assay; conditions: COLO 205, 48 h, read-out: Activity; procedure, shortened: as §1
# [22] = tested on: LOX IMVI; assay: Growth inhibition of human LOXIMVI cells assessed as cell growth at 10 uM after 48 hrs by sulforhodamine B assay; conditions: read-out: Activity; procedure, shortened: as §1
# [23] = tested on: NCI-H226; assay: Growth inhibition of human NCI-H226 cells assessed as cell growth at 10 uM after 48 hrs by sulforhodamine B assay; conditions: NCI-H226, 48 h, read-out: Activity; procedure, shortened: as §1
# [24] = tested on: KM12; assay: Growth inhibition of human KM12 cells assessed as cell growth at 10 uM after 48 hrs by sulforhodamine B assay; conditions: KM12, 48 h, read-out: Activity; procedure, shortened: as §1
# [25] = tested on: IGROV-1; assay: Growth inhibition of human IGROV1 cells assessed as cell growth at 10 uM after 48 hrs by sulforhodamine B assay; conditions: IGROV-1, 48 h, read-out: Activity; procedure, shortened: as §1
# [26] = tested on: U-251; assay: Growth inhibition of human U251 cells assessed as cell growth at 10 uM after 48 hrs by sulforhodamine B assay; conditions: U-251, 48 h, read-out: Activity; procedure, shortened: as §2
# [27] = tested on: RPMI-8226; assay: Growth inhibition of human RPMI8226 cells assessed as cell growth at 10 uM after 48 hrs by sulforhodamine B assay; conditions: RPMI-8226, 48 h, read-out: Activity; procedure, shortened: as §1
# [28] = tested on: SNB-75; assay: Growth inhibition of human SNB75 cells assessed as cell growth at 10 uM after 48 hrs by sulforhodamine B assay; conditions: SNB-75, 48 h, read-out: Activity; procedure, shortened: as §2
# [29] = tested on: Hs-578T; assay: Growth inhibition of human Hs 578T cells assessed as cell growth at 10 uM after 48 hrs by sulforhodamine B assay; conditions: read-out: Activity; procedure, shortened: as §1
# [30] = tested on: M14; assay: Growth inhibition of human M14 cells assessed as cell growth at 10 uM after 48 hrs by sulforhodamine B assay; conditions: M14, 48 h, read-out: Activity; procedure, shortened: as §1
# [31] = tested on: Malme-3M; assay: Growth inhibition of human MALME-3M cells assessed as cell growth at 10 uM after 48 hrs by sulforhodamine B assay; conditions: read-out: Activity; procedure, shortened: as §1
# [32] = tested on: HOP-62; assay: Growth inhibition of human HOP62 cells assessed as cell growth at 10 uM after 48 hrs by sulforhodamine B assay; conditions: HOP-62, 48 h, read-out: Activity; procedure, shortened: as §1
# [33] = tested on: SF-268; assay: Growth inhibition of human SF268 cells assessed as cell growth at 10 uM after 48 hrs by sulforhodamine B assay; conditions: SF-268, 48 h, read-out: Activity; procedure, shortened: as §1
# [34] = tested on: EKVX; assay: Growth inhibition of human EKVX cells assessed as cell growth at 10 uM after 48 hrs by sulforhodamine B assay; conditions: read-out: Activity; procedure, shortened: as §1
# [35] = tested on: T47D; assay: Growth inhibition of human T47D cells assessed as cell growth at 10 uM after 48 hrs by sulforhodamine B assay; conditions: read-out: Activity; procedure, shortened: as §2
smiles,measurement,setting,value
CCOc1ccc(-n2nc(C(=O)Nc3ccc(OC)c(O)c3)nc2-c2cc(OC)c(OC)c(OC)c2)cc1,growth at 10 µM,[1],86.4%
same,growth at 10 µM,[2],68.1%
same,growth at 10 µM,[3],94.5%
same,growth at 10 µM,[4],65.8%
same,growth at 10 µM,[5],90.9%
same,growth at 10 µM,[6],104%
same,growth at 10 µM,[7],112%
same,growth at 10 µM,[8],102%
same,growth at 10 µM,[9],94%
same,growth at 10 µM,[10],91.8%
same,growth at 10 µM,[11],99.2%
same,growth at 10 µM,[12],86.1%
same,growth at 10 µM,[13],91.5%
same,growth at 10 µM,[14],97.6%
same,growth at 10 µM,[15],74.9%
same,growth at 10 µM,[16],89.5%
same,growth at 10 µM,[17],99.8%
same,growth at 10 µM,[18],98.5%
same,growth at 10 µM,[19],84.7%
same,growth at 10 µM,[20],95%
same,growth at 10 µM,[21],109%
same,growth at 10 µM,[22],90.6%
same,growth at 10 µM,[23],96.5%
same,growth at 10 µM,[24],92.8%
same,growth at 10 µM,[25],95.2%
same,growth at 10 µM,[26],93.2%
same,growth at 10 µM,[27],67.7%
same,growth at 10 µM,[28],71.2%
same,growth at 10 µM,[29],86.8%
same,growth at 10 µM,[30],103%
same,growth at 10 µM,[31],114%
same,growth at 10 µM,[32],99.3%
same,growth at 10 µM,[33],94.1%
same,growth at 10 µM,[34],95.7%
same,growth at 10 µM,[35],88.8%
